How the values were obtained:
Format in all cases: functional
Mus musculus [1] = experiment: Percent increase in life span against P-388 leukemia in mice was determined at a dose of 320 mg/kg; details: P388
Method in brief: (§1)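 Male B6D2F1J mice, 5 per dose group, received 10⁶ P-388 cells ip on day 0. Dosing was ip qd × 4 on days 1-4 in sterile saline, or 10% Tween 80 for the butyl thioether. Median survival times of treated (T) and untreated control (C, 10-17 mice) groups were compared: %ILS = [(T/C) − 1]100. Weights taken on days 1 and 7.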

Mus musculus [2] = experiment: Antitumor activity was determined for median survival of mice against P-388 leukemia in mice at a dose of 320 mg/kg
Method in brief: (§2)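 Male B6D2F1J mice implanted ip with 10⁶ P-388 cells on day 0; test agents given ip on days 1–4 (qd × 4) in sterile saline, or in 10% Tween 80 for the lipophilic thioether. Groups of 5 treated mice, with 10–17 untreated controls per experiment. Mice weighed on days 1 and 7 to give the 7-day weight change in g and %. Survival recorded in days as median and range.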

Mus musculus [3] = experiment: Antitumor activity was determined for median survival of mice against P-388 leukemia in mice at a dose of 640 mg/kg; method in brief: as §2
Mus musculus [4] = experiment: Antitumor activity was determined for survival range of mice against P-388 leukemia in mice at a dose of 320 mg/kg; method in brief: as §2
Mus musculus [5] = experiment: Antitumor activity was determined for average 7-day weight change against P-388 leukemia in mice at a dose of 160 mg/kg
Method in brief: (§3)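 Male B6D2F1J mice given 10⁶ P-388 cells ip on day 0, then treated ip once daily on days 1-4 (qd × 4), 5 mice per dose group. Compounds dosed in sterile saline, except one lipophilic thioether given in 10% Tween 80. Mice weighed on days 1 and 7; mean weight per mouse on day 1 and 7-day weight change reported in g and as percent.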

Mus musculus [6] = experiment: Antitumor activity was determined for average weight on day 1 against P-388 leukemia in mice at a dose of 640 mg/kg
Method in brief: (§4)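 Male B6D2F1J mice, groups of 5, inoculated ip with 10⁶ P-388 cells on day 0. Drug given ip on days 1-4 (qd × 4) in sterile saline, or in 10% Tween 80 for the poorly water-soluble thioether. Average weight per mouse recorded on day 1, with reweighing on day 7 for percent weight change. Untreated control groups had 10-17 animals per experiment.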

Mus musculus [7] = experiment: Antitumor activity was determined for median survival of mice against P-388 leukemia in mice at a dose of 80 mg/kg; method in brief: as §2
Mus musculus [8] = experiment: Antitumor activity was determined for 7-day average percent weight change against P-388 leukemia in mice at a dose of 160 mg/kg; method in brief: as §3
Mus musculus [9] = experiment: Antitumor activity was determined for 7-day average percent weight change against P-388 leukemia in mice at a dose of 80 mg/kg; method in brief: as §3
Mus musculus [10] = experiment: Antitumor activity was determined for survival range of mice against P-388 leukemia in mice at a dose of 640 mg/kg; method in brief: as §2
Mus musculus [11] = experiment: Antitumor activity was determined for average weight on day 1 against P-388 leukemia in mice at a dose of 40 mg/kg; method in brief: as §4
Mus musculus [12] = experiment: Antitumor activity was determined for median survival of mice against P-388 leukemia in mice at a dose of 40 mg/kg; method in brief: as §2
Mus musculus [13] = experiment: Antitumor activity was determined for average weight on day 1 against P-388 leukemia in mice at a dose of 320 mg/kg; method in brief: as §4
Mus musculus [14] = experiment: Antitumor activity was determined for average weight on day 1 against P-388 leukemia in mice at a dose of 80 mg/kg; method in brief: as §4
Mus musculus [15] = experiment: Percent increase in life span against P-388 leukemia in mice was determined at a dose of 640 mg/kg; details: P388; method in brief: as §1
Mus musculus [16] = experiment: Antitumor activity was determined for 7-day average percent weight change against P-388 leukemia in mice at a dose of 640 mg/kg; method in brief: as §3
Mus musculus [17] = experiment: Antitumor activity was determined for 7-day average percent weight change against P-388 leukemia in mice at a dose of 320 mg/kg; method in brief: as §3
Mus musculus [18] = experiment: Percent increase in life span against P-388 leukemia in mice was determined at a dose of 80 mg/kg; details: P388; method in brief: as §1
Mus musculus [19] = experiment: Antitumor activity was determined for average 7-day weight change against P-388 leukemia in mice at a dose of 40 mg/kg; method in brief: as §3
Mus musculus [20] = experiment: Antitumor activity was determined for average 7-day weight change against P-388 leukemia in mice at a dose of 80 mg/kg; method in brief: as §3
Mus musculus [21] = experiment: Percent increase in life span against P-388 leukemia in mice was determined at a dose of 160 mg/kg; details: P388; method in brief: as §1
L1210 = experiment: Evaluated for cytotoxicity against L1210 mouse leukemia cells; details: read-out: ID50 (the source's name)
Method in brief: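 L1210 murine leukemia cells in Eagle's minimal essential medium with 15% fetal calf serum, streptomycin (100 μg/mL), penicillin (100 units/mL) and 0.05 mM 2-mercaptoethanol. Cells counted by Coulter counter after 48 h exposure. ID50 is the 50% growth-inhibitory dose. Triplicate assays, standard deviation ±10%.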

Mus musculus [22] = experiment: Antitumor activity was determined for median survival of mice against P-388 leukemia in mice at a dose of 160 mg/kg; method in brief: as §2
Mus musculus [23] = experiment: Antitumor activity was determined for survival range of mice against P-388 leukemia in mice at a dose of 80 mg/kg
Method in brief: (§5)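 Male B6D2F1J mice, 5 per dose group, implanted ip with 10⁶ P-388 leukemia cells on day 0. Drug given ip daily on days 1-4 (qd × 4) in sterile saline, or in 10% Tween 80 for the butyl thioether. Survival range recorded in days. Untreated control groups had 10-17 animals per experiment. Mice weighed on days 1 and 7.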

Mus musculus [24] = experiment: Antitumor activity was determined for 7-day average percent weight change against P-388 leukemia in mice at a dose of 40 mg/kg; method in brief: as §3
Mus musculus [25] = experiment: Antitumor activity was determined for survival range of mice against P-388 leukemia in mice at a dose of 40 mg/kg; method in brief: as §2
Mus musculus [26] = experiment: Antitumor activity was determined for average weight on day 1 against P-388 leukemia in mice at a dose of 160 mg/kg; method in brief: as §3
Mus musculus [27] = experiment: Antitumor activity was determined for survival range of mice against P-388 leukemia in mice at a dose of 160 mg/kg; method in brief: as §2
Mus musculus [28] = experiment: Percent increase in life span against P-388 leukemia in mice was determined at a dose of 40 mg/kg; details: P388; method in brief: as §1
Mus musculus [29] = experiment: Antitumor activity was determined for average weight on day 1 against P-388 leukemia in mice at a dose of 150 mg/kg; method in brief: as §3
Mus musculus [30] = experiment: Antitumor activity was determined for survival range of mice against P-388 leukemia in mice at a dose of 600 mg/kg; method in brief: as §2
Mus musculus [31] = experiment: Antitumor activity was determined for median survival of mice against P-388 leukemia in mice at a dose of 600 mg/kg; method in brief: as §2
Mus musculus [32] = experiment: Percent increase in life span against P-388 leukemia in mice was determined at a dose of 300 mg/kg; details: P388; method in brief: as §1
Mus musculus [33] = experiment: Antitumor activity was determined for survival range of mice against P-388 leukemia in mice at a dose of 150 mg/kg; method in brief: as §2
Mus musculus [34] = experiment: Percent increase in life span against P-388 leukemia in mice was determined at a dose of 600 mg/kg; details: P388; method in brief: as §1
Mus musculus [35] = experiment: Antitumor activity was determined for survival range of mice against P-388 leukemia in mice at a dose of 300 mg/kg; method in brief: as §2
Mus musculus [36] = experiment: Percent increase in life span against P-388 leukemia in mice was determined at a dose of 150 mg/kg; details: P388; method in brief: as §1
Mus musculus [37] = experiment: Antitumor activity was determined for 7-day average percent weight change against P-388 leukemia in mice at a dose of 300 mg/kg; method in brief: as §3
Mus musculus [38] = experiment: Antitumor activity was determined for average 7-day weight change against P-388 leukemia in mice at a dose of 75 mg/kg; method in brief: as §3
Mus musculus [39] = experiment: Antitumor activity was determined for average 7-day weight change against P-388 leukemia in mice at a dose of 150 mg/kg; method in brief: as §3
Mus musculus [40] = experiment: Percent increase in life span against P-388 leukemia in mice was determined at a dose of 75 mg/kg; details: P388; method in brief: as §1
Mus musculus [41] = experiment: Antitumor activity was determined for survival range of mice against P-388 leukemia in mice at a dose of 75 mg/kg; method in brief: as §5
Mus musculus [42] = experiment: Antitumor activity was determined for 7-day average percent weight change against P-388 leukemia in mice at a dose of 150 mg/kg; method in brief: as §3
Mus musculus [43] = experiment: Antitumor activity was determined for average weight on day 1 against P-388 leukemia in mice at a dose of 300 mg/kg; method in brief: as §4
Mus musculus [44] = experiment: Antitumor activity was determined for median survival of mice against P-388 leukemia in mice at a dose of 300 mg/kg; method in brief: as §2
Mus musculus [45] = experiment: Antitumor activity was determined for median survival of mice against P-388 leukemia in mice at a dose of 75 mg/kg; method in brief: as §2
Mus musculus [46] = experiment: Antitumor activity was determined for median survival of mice against P-388 leukemia in mice at a dose of 150 mg/kg; method in brief: as §2
Mus musculus [47] = experiment: Antitumor activity was determined for average 7-day weight change against P-388 leukemia in mice at a dose of 300 mg/kg; method in brief: as §3
Mus musculus [48] = experiment: Antitumor activity was determined for average weight on day 1 against P-388 leukemia in mice at a dose of 600 mg/kg; method in brief: as §4
Mus musculus [49] = experiment: Antitumor activity was determined for average weight on day 1 against P-388 leukemia in mice at a dose of 75 mg/kg; method in brief: as §4
Mus musculus [50] = experiment: Antitumor activity was determined for 7-day average percent weight change against P-388 leukemia in mice at a dose of 75 mg/kg; method in brief: as §3

O=c1[nH]c(=O)n(C2OC[C@@H](O)[C@H]2O)cc1F (some centres not stated) was tested, and the ILS at 320 mg/kg (Mus musculus [1]) was 41%, the Survival median (Mus musculus [2]) was 17 and the Survival median (Mus musculus [3]) was 21. It also gave a Survival range (Mus musculus [4]) of 16, an Average weight (Mus musculus [5]) of 1.6 g mouse-1 and an Average weight (Mus musculus [6]) of 25.6 g mouse-1. It also gave a Survival median (Mus musculus [7]) of 14, a Weight change (Mus musculus [8]) of 8% and a Weight change (Mus musculus [9]) of 11%. For the same compound, the Survival range (Mus musculus [10]) was 17, the Average weight (Mus musculus [11]) was 25.2 g mouse-1 and the Survival median (Mus musculus [12]) was 12. The Average weight (Mus musculus [13]) was 25.8 g mouse-1, the Average weight (Mus musculus [14]) was 24.2 g mouse-1 and the ILS at 640 mg/kg (Mus musculus [15]) was 75%. For the same compound, the Weight change (Mus musculus [16]) was -9%, the Weight change (Mus musculus [17]) was 1% and the ILS at 80 mg/kg (Mus musculus [18]) was 16%. The Average weight (Mus musculus [19]) was 3 g mouse-1, the Average weight (Mus musculus [20]) was 2.6 g mouse-1 and the ILS at 160 mg/kg (Mus musculus [21]) was 25%. For the same compound, the IC50 (L1210) was 130 µM, the Survival median (Mus musculus [22]) was 15 and the Survival range (Mus musculus [23]) was 11. It also gave a Weight change (Mus musculus [24]) of 12%, a Survival range (Mus musculus [25]) of 12 and an Average weight (Mus musculus [26]) of 24.2 g mouse-1. The Survival range (Mus musculus [27]) was 14 and the ILS at 40 mg/kg (Mus musculus [28]) was 0%.
CCCCSC[C@H]1OC(n2cc(F)c(=O)[nH]c2=O)[C@H](O)[C@@H]1O (some centres not stated) gave an Average weight (Mus musculus [29]) of 27.8 g mouse-1, a Survival range (Mus musculus [30]) of 3 and a Survival median (Mus musculus [31]) of 4. The ILS at 300 mg/kg (Mus musculus [32]) was -9%, the Survival range (Mus musculus [33]) was 10 and the ILS at 600 mg/kg (Mus musculus [34]) was -67%. For the same compound, the Survival range (Mus musculus [35]) was 11, the ILS at 150 mg/kg (Mus musculus [36]) was -9% and the Weight change (Mus musculus [37]) was -1%. For the same compound, the Average weight (Mus musculus [38]) was 2 g mouse-1, the Average weight (Mus musculus [39]) was 1.4 g mouse-1 and the ILS at 75 mg/kg (Mus musculus [40]) was -9%. The Survival range (Mus musculus [41]) was 11, the Weight change (Mus musculus [42]) was 5% and the Average weight (Mus musculus [43]) was 28 g mouse-1. For the same compound, the Survival median (Mus musculus [44]) was 11, the Survival median (Mus musculus [45]) was 11 and the Survival median (Mus musculus [46]) was 11. For the same compound, the Average weight (Mus musculus [47]) was -0.4 g mouse-1, the Average weight (Mus musculus [48]) was 26.4 g mouse-1 and the IC50 (L1210) was 270 µM. It also gave an Average weight (Mus musculus [49]) of 26.6 g mouse-1 and a Weight change (Mus musculus [50]) of 8%.

Source: ChEMBL document CHEMBL1122125, “Synthesis and in vivo antitumor activity of potential 5-fluorouracil prodrugs” (1982)
